Series [1] has as its target T1, 3-hydroxy-3-methylglutaryl-coenzyme A reductase (Rattus norvegicus, UniProt P51639).
T1 sequence (P51639 whole entry): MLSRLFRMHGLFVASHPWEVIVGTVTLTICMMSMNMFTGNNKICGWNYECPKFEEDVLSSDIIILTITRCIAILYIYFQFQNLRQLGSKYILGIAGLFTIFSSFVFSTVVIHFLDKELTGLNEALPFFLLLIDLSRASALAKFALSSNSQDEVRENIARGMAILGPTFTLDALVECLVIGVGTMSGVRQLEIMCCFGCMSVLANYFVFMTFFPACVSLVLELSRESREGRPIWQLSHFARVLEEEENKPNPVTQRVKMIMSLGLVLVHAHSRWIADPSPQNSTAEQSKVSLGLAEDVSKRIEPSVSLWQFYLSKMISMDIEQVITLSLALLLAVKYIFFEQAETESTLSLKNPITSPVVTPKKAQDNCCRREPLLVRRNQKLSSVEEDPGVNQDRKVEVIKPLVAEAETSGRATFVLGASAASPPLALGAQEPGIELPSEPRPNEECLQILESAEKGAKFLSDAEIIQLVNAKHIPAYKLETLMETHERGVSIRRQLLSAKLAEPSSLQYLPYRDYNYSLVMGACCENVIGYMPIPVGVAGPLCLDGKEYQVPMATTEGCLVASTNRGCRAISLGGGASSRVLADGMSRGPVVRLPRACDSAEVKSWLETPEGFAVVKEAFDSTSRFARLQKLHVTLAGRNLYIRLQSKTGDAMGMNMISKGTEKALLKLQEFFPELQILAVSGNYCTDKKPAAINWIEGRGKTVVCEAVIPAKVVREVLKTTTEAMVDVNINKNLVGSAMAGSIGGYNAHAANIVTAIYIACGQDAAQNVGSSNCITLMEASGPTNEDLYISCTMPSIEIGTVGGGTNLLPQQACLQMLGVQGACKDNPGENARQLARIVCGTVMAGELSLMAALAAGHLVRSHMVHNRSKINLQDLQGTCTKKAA
Kind of series: Inhibition of rat liver microsomal HMG-CoA reductase. In a few lines:
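Test agents run as sodium salts of the dihydroxy carboxylic acids, against rat liver microsomal enzyme. Five dose levels per inhibitor, at least in duplicate, on at least two separate occasions. IC50 given as the mean, with pravastatin sodium salt as reference.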

Series [2] in a line: Lipophilicity was determined. Type of series: physicochemical. The following applies: octanol/water.

pIC50: −log10 of the molar value.

In general, pIC50 refers to the negative decadic logarithm of the IC50, by convention in mol/L. Low readings indicate a large IC50, high ones a small IC50. For orientation: logD means lipophilicity at a set pH, counting ionised and neutral species. Read a low logD as a more hydrophilic compound.

As to `COC(=O)C[C@H](O)C[C@H](O)/C=C/n1c(C(C)C)cc(-c2ccccn2)c1-c1ccc(F)cc1`, the negative logarithm of the IC50 (pIC50) in series [1] is 8.70.

As for `COC(=O)C[C@H](O)C[C@H](O)/C=C/n1c(C(C)C)cc(-c2ccc(F)cc2)c1-c1ccc(F)cc1`, in series [1], the pIC50 is 8.70. Also, the logD in series [2] stood at 2.1. As to `COC(=O)C[C@H](O)C[C@H](O)/C=C/n1c(C(C)C)cc(-c2cccc(Br)c2)c1-c1ccc(F)cc1`, the pIC50 in series [1] is 9.30. Besides, the logD in series [2] came out at 2.8. Compound `COC(=O)C[C@H](O)C[C@H](O)/C=C/n1c(C(C)C)cc(-c2ccccc2)c1-c1ccc(F)cc1` gave a pIC50 in series [1] of 8.70. Take `COC(=O)C[C@H](O)C[C@H](O)/C=C/n1c(C(C)C)cc(-c2ccncc2)c1-c1ccc(F)cc1`: the pIC50 in series [1] is 8.30. In series [2], this compound yielded a logD of 0.9. Regarding `COC(=O)C[C@H](O)C[C@H](O)/C=C/n1c(C(C)C)cc(-c2ccc(F)cc2)c1-c1cccc(Cl)c1`, in series [1], the pIC50 is 7.15. As to `CC[C@H](C)C(=O)O[C@H]1C[C@@H](C)C=C2C=C[C@H](C)[C@H](CC[C@@H]3C[C@@H](O)CC(=O)O3)[C@H]21` [LOVASTATIN], the pIC50 in series [1] is 8.52.

The compound `COC(=O)C[C@H](O)C[C@H](O)/C=C/n1c(C(C)C)cc(-c2ccc(F)cc2)c1-c1cccc(Br)c1` had a pIC50 in series [1] of 7.16. Against the preceding compound, the pIC50 is 1.36 log units lower. For the compound `CC[C@H](C)C(=O)O[C@H]1C[C@H](O)C=C2C=C[C@H](C)[C@H](CC[C@@H](O)C[C@@H](O)CC(=O)O)[C@H]21` [PRAVASTATIN SODIUM], in series [1], the pIC50 is 8.30. This pIC50 lies 1.14 log units higher than the previous one. Compound `COC(=O)C[C@H](O)C[C@H](O)CCn1c(C(C)C)cc(-c2ccc(F)cc2)c1-c1ccc(F)cc1` had a pIC50 in series [1] of 6.98. This pIC50 is 1.32 log units lower than that of the compound before. `COC(=O)C[C@H](O)C[C@H](O)/C=C/n1c(C(C)C)cc(-c2ccc(F)cc2)c1-c1ccccc1` showed a pIC50 in series [1] of 7.60.

`COC(=O)C[C@H](O)C[C@H](O)/C=C/n1c(-c2ccc(F)cc2)c(-c2ccc(F)cc2)c(Br)c1C(C)C` showed a pIC50 in series [1] of 9.52. Against the preceding compound, the pIC50 is 1.92 log units higher.

Turning to `COC(=O)C[C@H](O)C[C@H](O)/C=C/n1c(C(C)C)cc(-c2cccc(Cl)c2)c1-c1ccc(F)cc1`, the pIC50 in series [1] was 8.70. Further, in series [2], the logD was 2.57.
